Measurements: ChEMBL document CHEMBL4414560, “Goniolanceolatins A-H, Cytotoxic Bis-styryllactones from Goniothalamus lanceolatus” (J Nat Prod, 2019)

Tests used:
[1] = tested on: NCI-H1299; assay: Cytotoxicity against human NCI-H1299 cells assessed as reduction in cell viability incubated fpr 72 hrs by celltiter-glo luminescent cell viability assay; format: functional, cell-based; settings: NCI-H1299, 72 h
How it was run: (§1)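 Lung cancer lines received as gifts from the National Cancer Institute, Selangor, Malaysia, incubated at 37 °C, 5% CO2. Cells plated for 24 h, then drug-exposed for 72 h. Luminescent CellTiter-Glo viability read-out. IC50 is the concentration killing 50% of cells, reported as mean ± S.D. from at least three independent experiments. Cisplatin-treated cells used for validation.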

[2] = tested on: HCT-116; assay: Cytotoxicity against human HCT116 cells assessed as reduction in cell viability incubated fpr 72 hrs by celltiter-glo luminescent cell viability assay; format: functional, cell-based; settings: HCT-116, 72 h
How it was run: (§2)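 Cell lines from ATCC, grown in RPMI-1640 with 10% FBS, 100 IU/mL penicillin and 100 μg/mL streptomycin at 37 °C, 5% CO2. Seeded for 24 h, then exposed to compound for 72 h. Viability read by CellTiter-Glo luminescence. IC50 is the concentration killing 50% of cells, reported as mean ± S.D. of at least three independent experiments. Cisplatin-treated cells served for validation.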

[3] = tested on: Calu-1; assay: Cytotoxicity against human Calu1 cells assessed as reduction in cell viability incubated fpr 72 hrs by celltiter-glo luminescent cell viability assay; format: functional, cell-based; settings: Calu-1, 72 h; how it was run: as §2
[4] = tested on: A549; assay: Cytotoxicity against human A549 cells assessed as reduction in cell viability incubated fpr 72 hrs by celltiter-glo luminescent cell viability assay; format: functional, cell-based; settings: A549, 72 h; how it was run: as §2
[5] = tested on: SW48; assay: Cytotoxicity against human SW48 cells assessed as reduction in cell viability incubated fpr 72 hrs by celltiter-glo luminescent cell viability assay; format: functional, cell-based; settings: SW48, 72 h; how it was run: as §2
[6] = tested on: NCI-H23; assay: Cytotoxicity against human NCI-H23 cells assessed as reduction in cell viability incubated fpr 72 hrs by celltiter-glo luminescent cell viability assay; format: functional, cell-based; settings: NCI-H23, 72 h; how it was run: as §1
[7] = tested on: CCD-841CoN; assay: Cytotoxicity against human CCD-841-CoN cells assessed as reduction in cell viability incubated fpr 72 hrs by celltiter-glo luminescent cell viability assay; format: cell-based
How it was run: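 Noncancerous colorectal CCD 841 CoN cells kept in DMEM with 20% FBS, 100 IU/mL penicillin and 100 μg/mL streptomycin at 37 °C, 5% CO2. Plated 24 h, then treated 72 h. Viability by CellTiter-Glo luminescence. IC50 is the 50%-kill concentration, given as mean ± S.D. from at least three independent experiments. Cisplatin used for validation.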

[8] = tested on: Caco-2; assay: Cytotoxicity against human Caco2 cells assessed as reduction in cell viability incubated fpr 72 hrs by celltiter-glo luminescent cell viability assay; format: functional, cell-based; settings: Caco-2, 72 h; how it was run: as §2
[9] = tested on: HCC 2998; assay: Cytotoxicity against human HCC2998 cells assessed as reduction in cell viability incubated fpr 72 hrs by celltiter-glo luminescent cell viability assay; format: functional, cell-based; settings: HCC 2998, 72 h; how it was run: as §2
[10] = tested on: MRC5; assay: Cytotoxicity against human MRC5 cells assessed as reduction in cell viability incubated fpr 72 hrs by celltiter-glo luminescent cell viability assay; format: cell-based; settings: MRC5, 72 h; how it was run: as §2

For CC(=O)O[C@@H](c1ccccc1)[C@@H](O[C@@H]1[C@@H]2C[C@@H](CC(=O)O2)O[C@H]1c1ccccc1)[C@@H]1CC=CC(=O)O1, which IC50 [1] is on record?
The IC50 was > 10 µM.

And the IC50 [2]?
Its IC50 is 9.5 µM.

What about the IC50 [3] of the same compound?
The IC50 was > 10 µM.

And the IC50 [4]?
The IC50 was > 10 µM.

What about the IC50 [5] of the same compound?
The IC50 was > 10 µM.

What about the IC50 [6] of the same compound?
Its IC50 is 9.3 µM.

What about the IC50 [7] of the same compound?
Its IC50 is > 100 µM.

And the IC50 [8]?
The IC50 was > 10 µM.

And the IC50 [9]?
Its IC50 is > 10 µM.

What about the IC50 [10] of the same compound?
The IC50 was > 100 µM.

O=C1C=CC[C@@H]([C@H](O)[C@H](O[C@@H](c2ccccc2)[C@@H](O)[C@@H]2CC=CC(=O)O2)c2ccccc2)O1 was tested. Which IC50 [1] did it give?
Its IC50 is 7.1 µM.

And the IC50 [2]?
The IC50 was 5.9 µM.

What about the IC50 [3] of the same compound?
Its IC50 is 5.4 µM.

And the IC50 [4]?
Its IC50 is 7.8 µM.

What about the IC50 [5] of the same compound?
Its IC50 is 4.1 µM.

And the IC50 [6]?
The IC50 was 3.2 µM.

What about the IC50 [7] of the same compound?
Its IC50 is > 100 µM.

And the IC50 [8]?
The IC50 was > 10 µM.

And the IC50 [9]?
Its IC50 is 2.9 µM.

What about the IC50 [10] of the same compound?
The IC50 was > 100 µM.

With O=C1C=CC[C@@H]([C@H](O)[C@@H](O[C@H]([C@@H]2CC=CC(=O)O2)[C@@H](O)c2ccccc2)c2ccccc2)O1 as the compound, how does the IC50 [1] read?
The IC50 was 9.5 µM.

And the IC50 [2]?
The IC50 was 8 µM.

And the IC50 [3]?
Its IC50 is 7.5 µM.

And the IC50 [4]?
Its IC50 is > 10 µM.

And the IC50 [5]?
The IC50 was 5.5 µM.

And the IC50 [6]?
The IC50 was 5.2 µM.

What about the IC50 [7] of the same compound?
The IC50 was > 100 µM.

And the IC50 [8]?
The IC50 was > 10 µM.

And the IC50 [9]?
Its IC50 is > 10 µM.

And the IC50 [10]?
The IC50 was > 100 µM.

Which results are given for CC(=O)O[C@@H]([C@@H]1CC=CC(=O)O1)[C@H](O[C@@H](c1ccccc1)[C@@H](O)[C@@H]1CC=CC(=O)O1)c1ccccc1?
IC50 [1]: 4.6 µM; IC50 [2]: 4.1 µM; IC50 [3]: 2.2 µM; IC50 [4]: 6.4 µM; IC50 [5]: 4.1 µM; IC50 [6]: 2.6 µM; IC50 [7]: > 100 µM; IC50 [8]: 7 µM; IC50 [9]: > 10 µM; IC50 [10]: > 100 µM
